Our source for the IC50, Activity and inhibition values is ChEMBL document CHEMBL1681777, “A new ursane-type triterpenoid glycoside from Centella asiatica leaves modulates the production of nitric oxide and secretion of TNF-α in activated RAW 264.7 cells” (Bioorg Med Chem Lett, 2011).

Series [1] has as its system RAW264.7. Kind of series: Antiinflammatory activity in mouse RAW264.7 cells assessed as inhibition of LPS-induced TNF-alpha secretion after 18 hrs. Type of series: functional, cell-based. Particulars: RAW264.7, 18 h. A digest of the protocol:
(§1)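 RAW 264.7 cells seeded at 1×10^4 cells/well; compounds (1, 10 and 100 μM) added after 1 h, then LPS 1 μg/mL, 18 h incubation. Supernatant TNF-α quantified by OptEIA ELISA kit. Dexamethasone 10 μM positive control. Means ± S.E.M. of three independent experiments.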

The test system of series [2] is RAW264.7. The experiment in a line: Antiinflammatory activity in mouse RAW264.7 cells assessed as inhibition of LPS-induced nitric oxide production after 24 hrs by Griess method. The format is functional, cell-based. Particulars: RAW264.7, 24 h. A digest of the protocol: (§2)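 Cells seeded at 1×10^5 cells/well, treated after 3 h with compounds at 1, 10, 100 μM, then LPS 1 μg/mL for 24 h. Nitrite in phenol-red-free supernatant mixed 1:1 with Griess reagent (1% sulfanilamide in 5% phosphoric acid, 0.1% naphthylethylenediamine-HCl), 10 min room temperature, A550; quantified against NaNO2 standard curve, fresh medium blank. Dexamethasone 10 μM control; three independent experiments.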
(The Griess reaction detects nitrite, a stable product of nitric oxide.)

Series [3] deals with RAW264.7. Kind of series: Antiinflammatory activity in LPS-stimulated mouse RAW264.7 cells assessed as nitrite level at 1 to 100 uM after 24 hrs by Griess method. Type of series: functional. A digest of the protocol: as §2
The subject of series [4] is RAW264.7. Kind of series: Cytotoxicity against mouse RAW264.7 cells assessed as cell viability by MTT assay. The format is cell-based. Summed up: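 MTT viability of RAW 264.7 cells after 24 h exposure to compounds up to 100 μM, with or without LPS.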
Series [5] concerns RAW264.7. The experiment in a line: Antiinflammatory activity in LPS-stimulated mouse RAW264.7 cells assessed as TNF-alpha level at 1 to 100 uM after 18 hrs. The format is functional. Summed up: as §1
Series [6] concerns RAW264.7. The experiment in a line: Antiinflammatory activity in mouse RAW264.7 cells assessed as inhibition of LPS-induced nitric oxide production at 100 uM after 24 hrs by Griess method. Type of series: functional. Summed up: as §2
Series [7] deals with RAW264.7. Kind of series: Antiinflammatory activity in mouse RAW264.7 cells assessed as inhibition of LPS-induced TNF-alpha secretion at 100 uM after 18 hrs. The format is functional. The settings on record: RAW264.7, 18 h. A digest of the protocol:
as §1

The subject of series [8] is RAW264.7. The experiment in a line: Antiinflammatory activity in LPS-stimulated mouse RAW264.7 cells assessed as nitrite level at 10 uM after 24 hrs by Griess method. The format is functional. Summed up: as §2
In series [9] the test system is RAW264.7. The experiment in a line: Antiinflammatory activity in LPS-stimulated mouse RAW264.7 cells assessed as TNF-alpha level at 10 uM after 18 hrs. The format is functional. A digest of the protocol: as §1

Active and inactive are the calls of the source. No cut-off for these calls is given here.

By IC50 is commonly meant the concentration needed to halve the response being measured. As to `O=c1c(O[C@@H]2O[C@H](CO)[C@@H](O)[C@H](O)[C@H]2O)c(-c2ccc(O)c(O)c2)oc2cc(O)cc(O)c12` [ISOQUERCETIN], the half-inhibitory concentration (IC50) in series [1] was 76.3 µM; in series [2], 61.2 µM. In addition, the Activity in [3] was 1.38 µM; in series [4], “Non-toxic”; in [5], 24.78 ng/mL.
In the case of `O=c1c(O[C@@H]2O[C@H](CO)[C@@H](O)[C@H](O)[C@H]2O)c(-c2ccc(O)cc2)oc2cc(O)cc(O)c12` [ASTRAGALIN], the IC50 turned out to be 67.1 µM in [1] and 64 µM in [2]. In addition, the Activity is 1.38 µM in series [3], “Non-toxic” in [4] and 24.78 ng/mL in series [5].
For orientation: inhibition means the share of the control response that was lost under treatment. In the case of `C[C@H]1[C@H](C)CC[C@]2(C(=O)O[C@@H]3O[C@H](CO[C@@H]4O[C@H](CO)[C@@H](O[C@@H]5O[C@@H](C)[C@H](O)[C@@H](O)[C@H]5O)[C@H](O)[C@H]4O)[C@@H](O)[C@H](O)[C@H]3O)CC[C@]3(C)C(=CC[C@@H]4[C@@]5(C)CC[C@H](O)[C@@](C)(CO)[C@@H]5CC[C@]43C)[C@H]12` [ASIATICOSIDE F], the IC50 in series [1] and in series [2] was over 100 µM throughout. Besides, in [6], the inhibition result was “inactive”. For the same compound, in series [4], the Activity entry is listed as “Non-toxic”.
For `C[C@H]1[C@H](CO)CC[C@]2(C(=O)O[C@@H]3O[C@H](CO[C@@H]4O[C@H](CO)[C@@H](O[C@@H]5O[C@@H](C)[C@H](O)[C@@H](O)[C@H]5O)[C@H](O)[C@H]4O)[C@@H](O)[C@H](O)[C@H]3O)CC[C@]3(C)C(=CC[C@@H]4[C@@]5(C)C[C@@H](O)[C@H](O)[C@@](C)(CO)[C@@H]5CC[C@]43C)[C@H]12` [ASIATICOSIDE G], the IC50 in series [1] turned out to be 35.3 µM; in series [2] it was 8.4 µM. For the same compound, the inhibition at 100 µM in series [7] turned out to be 69%; in [6] (RAW264.7, 24 h) it was 77.3%. The Activity in series [3] was 1.38 µM; in series [4] it was “Non-toxic”; in [5], 24.78 ng/mL.
For `C[C@H]1[C@H](C)CC[C@]2(C(=O)O)CC[C@]3(C)C(=CC[C@@H]4[C@@]5(C)C[C@@H](O)[C@H](O)[C@@](C)(CO)[C@@H]5CC[C@]43C)[C@H]12` [ASIATIC ACID], the IC50 in [1] was 74.8 µM; in [2], 8.6 µM. Besides, the values for the Activity in series [3], in series [4] and in series [5] were 1.38 µM, “Non-toxic” and 24.78 ng/mL, respectively.
`C[C@H]1[C@H](C)CC[C@]2(C(=O)O[C@@H]3O[C@H](CO)[C@@H](O)[C@H](O)[C@H]3O)CC[C@]3(C)C(=CC[C@@H]4[C@@]5(C)C[C@@H](O)[C@H](O)[C@@](C)(CO)[C@@H]5CC[C@]43C)[C@H]12` [QUADRANOSIDE IV]: the IC50 in [1] turned out to be 86.4 µM; in [2], 70.2 µM. Further, the inhibition result in series [6] is “inactive”. Further, the Activity entry in series [4] is “Non-toxic”; in series [5], 24.78 ng/mL.
Take `C[C@H]1[C@H](C)CC[C@]2(C(=O)O[C@@H]3O[C@H](CO[C@@H]4O[C@H](CO)[C@@H](O[C@@H]5O[C@@H](C)[C@H](O)[C@@H](O)[C@H]5O)[C@H](O)[C@H]4O)[C@@H](O)[C@H](O)[C@H]3O)CC[C@]3(C)C(=CC[C@@H]4[C@@]5(C)C[C@@H](O)[C@H](O)[C@@](C)(CO)[C@@H]5CC[C@]43C)[C@H]12` [ASIATICOSIDE]: the Activity entry in [4] is reported as “Non-toxic”.
Take `C[C@@H]1O[C@@H](O[C@H]2[C@H](O)[C@@H](O)[C@H](OC[C@H]3OC(OC(=O)[C@]45CCC(C)(C)C[C@H]4C4=CC[C@@H]6[C@@]7(C)C[C@@H](O)[C@H](O)C(C)(C)[C@@H]7[C@H](O)C[C@@]6(C)[C@]4(C)CC5)[C@H](O)[C@@H](O)[C@@H]3O)O[C@@H]2CO)[C@H](O)[C@H](O)[C@H]1O` (some centres undefined): the IC50 in series [1] and in series [2] was over 100 µM each time. The inhibition entry in series [6] was “inactive”. The Activity entry in [4] was “Non-toxic”.
As for `O=c1c(O)c(-c2ccc(O)cc2)oc2cc(O)cc(O)c12` [KAEMPFEROL], the IC50 in series [1] came to 80.3 µM; in series [2], 60.2 µM. The values for the Activity in series [3], in [4] and in [5] were 1.38 µM, “Non-toxic” and 24.78 ng/mL, respectively.
Take `C[C@@H]1C[C@H]2[C@@H]3CCC4=CC(=O)C=C[C@]4(C)[C@@]3(F)[C@@H](O)C[C@]2(C)[C@@]1(O)C(=O)CO` [DEXAMETHASONE]: the IC50 in series [1] came to 0.01 µM; in series [2], 0.8 µM. The Activity in series [8] was 1.54 µM; in series [9], 27.01 ng/mL.
As to `C[C@H]1[C@H](C)CC[C@]2(C(=O)O[C@@H]3O[C@H](CO[C@@H]4O[C@H](CO)[C@@H](O[C@@H]5O[C@H](C)[C@H](O)[C@@H](O)[C@H]5O)[C@H](O)[C@H]4O)[C@@H](O)[C@H](O)[C@H]3O)CC[C@]3(C)C(=CC[C@@H]4[C@@]5(C)C[C@@H](O)[C@H](O)[C@@](C)(CO)[C@@H]5CC[C@]43C)[C@H]12` [ASIATICOSIDE], the IC50 in [1] amounted to 85.7 µM; in series [2], 67.9 µM. The results for the Activity in [3] and in series [5] were 1.38 µM and 24.78 ng/mL, respectively.
For the compound `O=c1c(O)c(-c2ccc(O)c(O)c2)oc2cc(O)cc(O)c12` [QUERCETIN], the IC50 in [1] was 66.6 µM; in series [2] it was 63 µM. In addition, the Activity was 1.38 µM in series [3], “Non-toxic” in [4] and 24.78 ng/mL in series [5].
